Experimental data of several laboratories.
Lines come from different studies, so protocols differ.
Matrix: plasma

SMILES | host | route | dose | setting | AUC(0-t)
C[C@@]1(c2cc(NC(=O)c3ccc(C#N)cn3)ccc2F)C=CSC(N)=N1 | human | oral | 3 mg | single dose | 231 ng·h/mL
CO[C@@H]1[C@H](OC(=O)N2CC(CCN3CCOCC3)C2)CC[C@]2(CO2)[C@H]1[C@@]1(C)O[C@@H]1CC=C(C)C | human | subcutaneous | 0.2 mg | single dose, healthy volunteers | 0.24 ng·h/mL
C[C@@H](Nc1cc(F)cc(F)c1)c1cc(C(=O)N(C)C)cc2c(=O)cc(N3CCOCC3)oc12 | human | oral | 60 mg | single dose, patients | 1240 ng·h/mL
COc1cc(N2CCC(N3CCN(C)CC3)CC2)ccc1Nc1ncnc(Nc2ccccc2S(=O)(=O)C(C)C)n1 | human | oral | 75 mg | multiple doses, patients | 3810 ng·h/mL
COCCOc1cnc2ccn([C@H](C)c3nnc4c(F)cc(-c5cnn(C)c5)cn34)c(=O)c2c1 | human | oral | 100 mg | multiple doses, once daily, patients | 17300 ng·h/mL
CO[C@H]1CC[C@H](N2C(=O)CNc3ncc(-c4ccc(C(C)(C)O)nc4)nc32)CC1 | human | oral | 45 mg | multiple doses, patients | 2080 ng·h/mL
FC(F)(F)c1ccc(CNc2ccc(Cc3c[nH]c4ncc(Cl)cc34)cn2)cn1 | human | oral | 1000 mg | multiple doses, patients | 14000 ng·h/mL
COc1ccc([C@@H]2CN(C(=O)[C@@H](O)CO)C[C@@]2(C)[C@@H](C)O)cc1OC1CN(c2ccc(C)cn2)C1 | human | oral | 30 mg | single dose, healthy volunteers | 5620 ng·h/mL
OC[C@H]1O[C@@H](c2ccc(Cl)c(Cc3ccc(O[C@H]4CCOC4)cc3)c2)[C@H](O)[C@@H](O)[C@@H]1O | human | oral | 25 mg | single dose | 4.31 µM·h
CC(C)(O)c1ccccc1-c1ccc2[nH]c(/C=C/c3ccc(C(F)(F)F)cc3)nc2c1 | male human | oral | 120 mg | single dose, fasted | 2820 ng·h/mL
Cc1nc(NC(=O)N2CCC[C@H]2C(N)=O)sc1-c1ccnc(C(C)(C)C(F)(F)F)c1 | human | oral | 180 mg | patients | 15500 ng·h/mL
CC(C)n1cc(C#N)c2cc(-n3cc(C(=O)O)cn3)ccc21 | human | oral | 50 mg | single dose, fasted, healthy volunteers | 6980 ng·h/mL
